The source of these data is ChEMBL document CHEMBL1122014, “1,2,5-thiadiazole 1-oxide and 1,1-dioxide derivatives. A new class of potent histamine H2-receptor antagonists” (J Med Chem, 1982).

In test [1] the target is Adrenergic receptor beta (Rattus norvegicus, UniProt P18090+P10608+P26255). Briefly: Antagonism of Beta adrenergic receptor in the isolated rat uterus. The class given is functional, tissue-based.
For test [2], the target named is Histamine H2 receptor (Cavia porcellus, UniProt P47747). Briefly: Competitive antagonism of Histamine H2 receptor in the isolated guinea pig atrium. Format: functional, tissue-based, Cardiac atrium. The conditions noted are these: read-out: pA2 (converted). An outline of the steps: (§1)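 Isolated guinea pig right atrium; antagonism of the positive chronotropic response to histamine. Apparent KB from the Furchgott method: KB = antagonist concentration/(dose ratio − 1), using a single antagonist concentration that gave parallel dose-response shifts without lowering the maximum. Values are means of three to five preparations per antagonist.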

The target in test [3] is Histamine H1 receptor (Cavia porcellus, UniProt P31389). Briefly: Antagonism of Histamine H1 receptor in the isolated guinea pig ileum. The class given is functional, tissue-based. The conditions noted are these: read-out: pA2 (converted). An outline of the steps:
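Isolated guinea pig ileum; contractile responses to histamine (H1) or methacholine (muscarinic) were tested for blockade.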

For test [4], the species on record is Cavia porcellus. Kind of test: Antagonism of the positive chronotropic action of histamine in the isolated guinea pig atrium. Format: functional. The settings on record: Cardiac atrium. An outline of the steps:
as §1

Test [5] is filed under the species Rattus norvegicus. Briefly: Inhibition of gastric acid secretion in the pylorus-ligated rat (after 2h). The class given is functional. The settings on record: Stomach. An outline of the steps:
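Pylorus-ligated rat, by a modified Shay procedure. Compound given subcutaneously at no fewer than five dose levels (three in one case), with at least five rats per dose.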

Test [6] in a line: Potency ratio in pylorus-ligated rat relative to cimetidine (after 2h). Format: functional.

Chain of Histamine H1 receptor (P31389 whole entry): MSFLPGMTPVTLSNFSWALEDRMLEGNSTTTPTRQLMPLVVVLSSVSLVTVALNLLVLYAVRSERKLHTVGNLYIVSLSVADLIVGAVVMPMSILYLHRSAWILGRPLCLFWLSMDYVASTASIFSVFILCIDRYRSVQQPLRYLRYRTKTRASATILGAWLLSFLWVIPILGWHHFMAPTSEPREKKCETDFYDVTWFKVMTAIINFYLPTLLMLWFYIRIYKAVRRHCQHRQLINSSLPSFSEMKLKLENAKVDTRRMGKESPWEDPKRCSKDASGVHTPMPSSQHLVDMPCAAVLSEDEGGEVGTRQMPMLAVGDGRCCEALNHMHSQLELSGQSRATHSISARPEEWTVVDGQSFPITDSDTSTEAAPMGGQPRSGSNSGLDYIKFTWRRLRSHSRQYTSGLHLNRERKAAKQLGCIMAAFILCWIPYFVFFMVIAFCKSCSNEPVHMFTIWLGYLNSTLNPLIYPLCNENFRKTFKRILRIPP
Chain of Histamine H2 receptor (P47747 whole entry): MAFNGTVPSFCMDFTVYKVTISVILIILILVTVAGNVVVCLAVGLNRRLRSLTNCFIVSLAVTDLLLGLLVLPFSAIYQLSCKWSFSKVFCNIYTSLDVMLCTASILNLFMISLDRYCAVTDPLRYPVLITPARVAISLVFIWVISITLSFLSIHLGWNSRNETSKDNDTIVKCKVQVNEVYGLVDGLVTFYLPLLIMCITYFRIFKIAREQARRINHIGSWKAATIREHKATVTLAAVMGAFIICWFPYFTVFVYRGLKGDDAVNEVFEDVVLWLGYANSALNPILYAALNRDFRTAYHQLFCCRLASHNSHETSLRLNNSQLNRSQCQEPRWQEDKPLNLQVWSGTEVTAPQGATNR

Turning to `N=C(N)Nc1nc(CSCCNc2n[s+]([O-])nc2N)cs1` (centres undefined), the pA2 (usually a measure of antagonist potency on a negative log scale) in test [1] was found to be 4.3. In addition, the figures for the Kb in test [2] and in test [3] were 0.0251 µM and 126 µM, respectively.
Turning to `CNC1=NS(=O)(=O)N=C1NCCSCc1ccc(CN(C)C)s1`, the Kb in test [4] was found to be 0.14 µM. Further, in test [5], the ED50 – broadly, the midpoint of the dose-response relation – came to 0.072 µmol/kg. In addition, the Ratio in test [6] is recorded as 94.
`CNC1=NS(=O)(=O)N=C1NCCSCc1[nH]cnc1C` gave a Kb in test [4] of 11.5 µM. The same compound yielded an ED50 in test [5] of 131 µmol/kg. Further, the Ratio in test [6] amounted to 0.07.
The matching figures for `CN(C)Cc1cccc(OCCCNc2n[s+]([O-])nc2N)c1` (centres undefined): 0.065 µM, 0.066 µmol/kg and 142.
Consider `CN/C(=N\CCSCc1nc[nH]c1C)NC#N` [CIMETIDINE], for which the Kb in test [4] was 1.2 µM. This compound also displayed an ED50 in test [5] of 9.4 µmol/kg.
